Reference: PubChem BioAssay
Active and inactive are the calls of the source.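 Rule for the calls, unless noted: active = viability at or below 30% in both replicate assays; inconclusive = viability at or below 30% in just one of the two assays; inactive = the rest.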

How the values were obtained:
[1] = SK-BR-3 cell growth inhibitors, pilot screen, 24 h, human (AID 572;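 active = viability at or below 10% of carrier control in both of two separate runs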;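 note: compound exposure lasted between 18 and 24 h rather than exactly 24 h; 100% = carrier-treated control wells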); details: SK-BR-3 viability, CellTiter-Glo luminescence, at 10 µM, stronger effect = lower value
[2] = HUVEC growth inhibition – cell-based, human, primary screen (AID 575); details: HUVEC proliferation, CellTiter-Glo luminescence, 72 h; at 10 µM; stronger effect = lower value;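 note: 100% = median of untreated cell wells with 0.1% DMSO on each plate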
How it was run: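 Test system – primary HUVEC, no more than 12 passages · Dosing – one dose, 10 µM final, 0.1% DMSO · Times – 72 h treatment at 37 °C · Measured by – ATP-based CellTiter-Glo luminescent read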

[3] = growth inhibitors of H69AR lung tumor, primary screen, human, duplicate replicates (AID 580;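 active = viability at or under a set limit in both replicates, limit being median viability minus 3 SD, cut at about 48% in these data, passing the limit was not always enough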;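 note: 100% = mean luminescence of untreated wells and 0% = no signal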); details: H69AR lung tumor cells viability, ATP luminescence, 72 h; at 10 µM; stronger effect = lower value
[4] = reversal of MRP1-mediated doxorubicin resistance, pilot screen, H69AR cells, doxorubicin co-treatment (AID 601;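 active = viability loss from added drug above about 55%, and viability with drug at most 40%, in both replicates, limit read from the data, passing the limit was not always enough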); details: CellTiter-Glo, 72 h, at 10 µM; for differential viability (reversal): stronger effect = higher value
[5] = 384-well plate pilot, post-Golgi transport modulator project, inhibition of yeast transport mutant growth (AID 636; in the data active = inhibition above about 31%); details: absorbance 615 nm, about 18 h, stronger effect = higher value
[6] = growth suppression of yeast trafficking mutant, preliminary HTS, modulators of trafficking downstream of Golgi apparatus project, 1536-format plate, OD 615 nm (AID 637; in the data active = inhibition above about 30%); details: yeast transport mutant growth, absorbance 615 nm, 18 h; stronger effect = higher value
[7] = H69AR cells + 2 uM doxorubicin, measured here: viability with 2 uM doxorubicin, stronger effect = lower value
[8] = H69AR cells, compound alone cytotoxicity

Row | SMILES | viability [1] | viability [2] | viability [3] | differential viability (reversal) ([4]; H69AR cells + 2 uM doxorubicin) | viability [4, 7] | viability [4, 8] | inhibition [5] | inhibition [6]
1 | CCOc1ccc(N2CC(C(=O)NCCc3ccc(OC)c(OC)c3)CC2=O)cc1 (stereo not drawn) | 108% (inactive) | 97.6% (inactive) | 94.5% (inactive) | 3.03% (inactive) | 91.4% | 94.5% | -11% (inactive) | 2.26% (inactive)
2 | CCCC(=O)Nc1cc(-c2nnc(OC)c3ccccc23)ccc1N1CCOCC1 | 109% (inactive) | 84.6% (inactive) | 94.5% (inactive) | -7.97% (inactive) | 102% | 94.5% | 0.96% (inactive) | 3.71% (inactive)
3 | COc1ccc(CCN(C)CCCC(C#N)(c2cc(OC)c(OC)c(OC)c2)C(C)C)cc1OC (stereo not drawn) | 85% (inactive) | 64.6% (inactive) | 95.6% (inactive) | -5.51% (inactive) | 101% | 95.6% | 5.71% (inactive) | -1.17% (inactive)
4 | COc1ccccc1N1CCN(c2cc(N3CCCC3)nc(C)n2)CC1 | 75% (inactive) | 91.8% (inactive) | 87.8% (inactive) | -3.8% (inactive) | 91.6% | 87.8% | -2.6% (inactive) | -2% (inactive)
5 | CCCn1nnc(NCc2ccc(OCc3cccs3)c(OC)c2)n1 | 88% (inactive) | 106% (inactive) | 96.5% (inactive) | 1.02% (inactive) | 95.5% | 96.5% | -6.44% (inactive) | 2.36% (inactive)
6 | CCCCCC(=O)N(CN1C(=O)CCC1=O)c1ccccc1 | 93% (inactive) | 104% (inactive) | 90.9% (inactive) | 3.52% (inactive) | 87.4% | 90.9% | -7.3% (inactive) | -0.73% (inactive)
7 | O=S1(=O)CCN2C(=N1)SC1=C2CCN(Cc2ccccc2)C1 | 106% (inactive) | 96.7% (inactive) | 89% (inactive) | -1.18% (inactive) | 90.2% | 89% | -9.04% (inactive) | 3.09% (inactive)
8 | c1ccc(OCCCn2nnc(-c3ccncc3)n2)cc1 | 109% (inactive) | 108% (inactive) | 95.8% (inactive) | -1.02% (inactive) | 96.8% | 95.8% | -5.21% (inactive) | 4.73% (inactive)
9 | Nc1ncnc2c1ncn2[C@@H]1O[C@H](CO)[C@@H](O)[C@H]1O | 105% (inactive) | 93.9% (inactive) | 113% (inactive) | 25.9% (inactive) | 87% | 113% | -2.47% (inactive) | 0.33% (inactive)
10 | Cc1c(C(=O)N2CCN(c3ccccc3)CC2)sc2ncnc(N3CCN(c4ccccc4)CC3)c12 | 88% (inactive) | 82.5% (inactive) | 93% (inactive) | -4.17% (inactive) | 97.2% | 93% | 0.13% (inactive) | -4.59% (inactive)
11 | O=C(OC1CCc2ccccc2C1=O)c1ccccc1O (stereo not drawn) | 71% (inactive) | 106% (inactive) | 78.6% (inactive) | -13.2% (inactive) | 91.8% | 78.6% | -1.33% (inactive) | -1.27% (inactive)
12 | Cn1c(=O)c2c(nc(N3CCN(c4ccccc4)CC3)n2CCCc2ccccc2)n(C)c1=O | 68% (inactive) | 90.6% (inactive) | 84.1% (inactive) | 1.85% (inactive) | 82.2% | 84.1% | -3.33% (inactive) | 7.09% (inactive)
13 | CSC1=C(C#N)C(C)CC(=O)N1 (stereo not drawn) | 91% (inactive) | 107% (inactive) | 115% (inactive) | 9.97% (inactive) | 105% | 115% | -7.81% (inactive) | 2.18% (inactive)
14 | CCN(CC)C(=O)C1=C(C)Nc2nnnn2C1c1cccnc1 (stereo not drawn) | 94% (inactive) | 109% (inactive) | 93.8% (inactive) | 4.5% (inactive) | 89.3% | 93.8% | 0.52% (inactive) | 3.11% (inactive)
15 | c1ccc(Cn2nnnc2C(c2cccs2)N2CCSCC2)cc1 (stereo not drawn) | 98% (inactive) | 93.1% (inactive) | 81.6% (inactive) | -2.6% (inactive) | 84.2% | 81.6% | -3.97% (inactive) | -4.35% (inactive)
16 | COc1ccc(NC(=O)c2oc3ccccc3c2NC(=O)c2ccco2)cc1 | 90% (inactive) | 88.8% (inactive) | 78.4% (inactive) | -0.385% (inactive) | 78.8% | 78.4% | -4.59% (inactive) | -4.92% (inactive)
17 | Cc1nc(-c2ccccc2)sc1C(N)=O | 107% (inactive) | 96.4% (inactive) | 94.4% (inactive) | -12.1% (inactive) | 106% | 94.4% | -3.29% (inactive) | 12.6% (inactive)
18 | CC(C)CCNC(=O)C(C)N(Cc1ccc(F)cc1)C(=O)c1ccc(CN2CCCCC2)o1 (stereo not drawn) | 72% (inactive) | 108% (inactive) | 95.4% (inactive) | -0.095% (inactive) | 95.5% | 95.4% | -5.95% (inactive) | -2.91% (inactive)
19 | CC1=C(C)C(=O)C(CCCCC#CCCCC#CCO)=C(C)C1=O | 62% (inactive) | 78.8% (inactive) | 56.6% (inactive) | 23.8% (inactive) | 32.8% | 56.6% | 2.99% (inactive) | -1.5% (inactive)
20 | O=C(c1csc2ccccc12)N1CCCCCC1 | 109% (inactive) | 83.7% (inactive) | 104% (inactive) | 9.99% (inactive) | 93.9% | 104% | -1.51% (inactive) | -3.87% (inactive)
21 | CCCC(CCC)C(=O)NCCN1CCOCC1 | 118% (inactive) | 85% (inactive) | 96.8% (inactive) | 10.2% (inactive) | 86.6% | 96.8% | -2.34% (inactive) | 4.92% (inactive)
22 | COc1ccccc1C1N(c2ccc(F)cc2)C(=O)C2CCCN21 (stereo not drawn) | 102% (inactive) | 111% (inactive) | 108% (inactive) | 17.8% (inactive) | 90.1% | 108% | -5.07% (inactive) | -1.27% (inactive)
23 | Cc1cn(C2CC3OCC3O2)c(=O)[nH]c1=O (stereo not drawn) | 101% (inactive) | 110% (inactive) | 94.2% (inactive) | -4.39% (inactive) | 98.5% | 94.2% | -7.12% (inactive) | -16.2% (inactive)
24 | CC(=O)Nc1nc(C)c(-c2csc(Nc3ccc(O)cc3)n2)s1 | 114% (inactive) | 19.7% (active) | 13.3% (active) | -5.39% (inactive) | 18.6% | 13.3% | -3.95% (inactive) | -6.13% (inactive)
25 | CCn1c(SCC(=O)Nc2ccccc2N2CCCCC2)nc2c1c(=O)n(C)c(=O)n2C | 113% (inactive) | 75.4% (inactive) | 73.9% (inactive) | 1.19% (inactive) | 72.7% | 73.9% | -6.13% (inactive) | 3.09% (inactive)
26 | Cc1nnc(C)c2c(C)n(Cc3ccc4c(c3)OCO4)c(C)c12 | 76% (inactive) | 91% (inactive) | 80.9% (inactive) | 6.03% (inactive) | 74.8% | 80.9% | -0.55% (inactive) | 24.5% (inactive)
